TRAIL sens C8: sensitizes caspase-8 expressing cells to TRAIL | NB7+C8 cells + TRAIL, ATPlite viability luminescence | inhibition (viability loss, TRAIL sensitization), % at 10 µM | 360,000 compounds, 1% hits;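 active = compounds causing at least 50% loss of cell viability in the single-dose screen, relative to plate controls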
FLuc stim CS: affects firefly luciferase, flagging false hits in luciferase stimulation screens; ATPlite luciferase biochemical, luminescence, 10 min; 0 = ATP-free wells, 1 = DMSO control; activation factor at 10 µM; 200,000 tested, under 10 active; AID 1027; P08659;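 active = luciferase activation factor, scaled between plate controls, of at least 2 with compound at 10 µM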
Target sequence (P08659 whole entry, looked up): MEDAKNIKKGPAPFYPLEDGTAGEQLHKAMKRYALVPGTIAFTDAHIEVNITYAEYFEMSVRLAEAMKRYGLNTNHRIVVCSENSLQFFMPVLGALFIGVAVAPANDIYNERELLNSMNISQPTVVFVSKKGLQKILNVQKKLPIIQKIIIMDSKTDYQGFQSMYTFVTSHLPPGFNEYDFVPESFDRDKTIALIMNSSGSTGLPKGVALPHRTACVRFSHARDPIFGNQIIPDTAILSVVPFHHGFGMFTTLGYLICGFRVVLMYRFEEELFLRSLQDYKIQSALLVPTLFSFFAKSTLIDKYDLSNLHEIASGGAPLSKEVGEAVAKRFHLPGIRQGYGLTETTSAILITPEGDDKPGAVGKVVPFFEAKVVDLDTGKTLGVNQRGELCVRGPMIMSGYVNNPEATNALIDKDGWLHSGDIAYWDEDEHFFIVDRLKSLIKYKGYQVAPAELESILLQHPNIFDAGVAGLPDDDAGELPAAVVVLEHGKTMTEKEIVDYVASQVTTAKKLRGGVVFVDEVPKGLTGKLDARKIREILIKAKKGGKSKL
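Assay system: Luciferase/luciferin reagent mix; Medium: PBS as buffer for the ATP substrate; Dosing: test compounds dosed from 2 mM stocks in 100% DMSO; Times: 10 min, room temperature; Signal: luminescence from luciferase reaction; Read-out: luciferase activation; Controls: No-ATP low control, compound-free enzyme-plus-ATP high control.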
PPC-1+TRAIL kill: kills PPC-1 cancer cells in the presence of TRAIL | cell killing (% activity), % at 4 µM or 5 µM | PPC-1 cells + TRAIL, ATPLite viability luminescence | 220,000 compounds, 0.41% hits;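 active = cell killing above 50% in the first pass at 4 µM, then a duplicate retest at 5 µM averaging 50% or more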;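 note: plate controls were cells with TRAIL plus DMSO for no effect and medium-only wells lacking cells for full effect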
FLuc inh counter: Photinus pyralis luciferase inhibition counter-screen | 200,000 compounds, 1.5% hits | ATPLite firefly luciferase biochemical luminescence, 10 min | inhibition, % at 10 µM | P08659;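 active = inhibition above about 50% when tested at 10 µM, limit read from the data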
PPC1 cytotox: kills PPC-1 cells | cytotoxicity, % at 5 µM | 1,200 compounds, 50% hits | AID 1447 | shares compounds with PPC-1+TRAIL kill | PPC-1 viability, ATPlite luminescence, overnight;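 active = reconfirmed compounds whose average cytotoxicity reaches 50% or more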;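 note: 0% = DMSO-treated cells and 100% = wells holding medium but no cells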
Numbers without * were called inactive; . = not tested or not shown. A selection: hits, their analogues and other compounds. The true share with any hit is near 1.6%.

SMILES	TRAIL sens C8	FLuc stim CS	PPC-1+TRAIL kill	FLuc inh counter	PPC1 cytotox
CCC(=O)Nc1sccc1C(=O)OC	8.5	1	-3.5	0.3	-1.4
COc1cc(OC)cc(C(=O)O/N=C(\N)c2cccc(C)c2)c1	31.7	.	.	.	.
Cc1ccc2c(c1)COc1c3ccc(C(=O)N4CCCCC4)cc3nn1-2	34.0	.	21.6	.	.
C=CCn1c(-c2ccc(OC)cc2)nc2nc3ccccc3nc21	27.1	0.9	-7.5	5.5	2.3
COC(=O)c1ccc(COc2ccc(C)cc2[N+](=O)[O-])o1	4.4	.	11.1	.	-13.6
Cc1ccc(/C=C/C(=O)C2C(=O)c3ccccc3C2=O)cc1	85.1*	0	94.8*	97.3*	94.1*
N=c1cc(C2(O)CCCCC2)n2c(nc3ccccc32)s1	84.3*	0.1	75.0*	93.8*	78.5*
O=C(CN1C(=O)C2(OCCCO2)c2ccccc21)NCc1ccccc1	-5.0	1.1	7.2	-6.4	1.2
COn1c(-c2ccccc2)nc2ccc(Cl)cc21	0.2	0.8	-0.3	20.5	.
CCN(CC)c1ccc2cc(-c3nc4ccccc4[nH]3)c(=O)oc2c1	94.9*	0	95.5*	96.3*	95.4*
CC(=O)c1c(C)[nH]c(C(=O)Nc2ccc(C)cn2)c1C	73.2*	0.1	69.0*	87.6*	66.5*
N#CCC(C(=O)c1cccnc1)c1ccccc1 (configuration not stated)	1.9	.	.	.	.
O=C(O/N=C/c1ccc2c(c1)OCO2)c1ccc([N+](=O)[O-])cc1	-2.1	1	27.4	-4.5	.
COc1ccc(-c2cc(=O)c3cc(OC)ccc3[nH]2)cc1	72.6*	0.1	65.4*	86.8*	62.4*
O=C(c1ccc2c3n(nc2c1)-c1ccccc1CO3)N1CCCCC1	70.3*	.	57.9*	.	60.0*
CC1OC(C(C)(C)C)Cc2[nH][nH]c(=O)c21 (configuration not stated)	11.0	.	.	.	.
CCN(CC)c1ccc(C2N(C(=O)N3CCOCC3)CCN2S(=O)(=O)c2ccc(C)cc2)cc1 (configuration not stated)	-3.4	1.1	11.7	-6.1	9.0
C=CCNC(=O)c1ccc(Cn2cc(C(F)(F)F)ccc2=O)cc1	1.6	1	0.4	0.0	.
O=C(Nc1ccccc1C(=O)N/N=C/c1ccncc1)c1ccccc1	88.6*	0	79.7*	96.5*	81.8*
Cc1cc(/C=N/NC(=O)c2cccs2)c(C)n1-c1ccccc1	61.4*	0.1	68.7*	91.2*	67.8*
COc1ccc(C(=O)Nc2ccc(NC(=O)c3ccccn3)cn2)cc1	9.9	.	.	.	.
CCCCn1c(N)c(N(CC(C)C)C(=O)C2CCCO2)c(=O)[nH]c1=O (configuration not stated)	4.9	.	.	.	.
CC(C)N(C(=O)N1CCN(c2ccnc3cc(Cl)ccc23)CC1)C(C)C	11.2	.	.	.	.
Fc1ccccc1NC(=S)Nc1cccc2cnccc12	3.4	1.1	-16.4	-5.6	-27.0
O/N=C1\CC/C(=N\O)c2nn(-c3ccccc3Cl)nc21	-6.4	1.1	12.5	-7.6	.
SMILES	TRAIL sens C8	FLuc stim CS	PPC-1+TRAIL kill	FLuc inh counter	PPC1 cytotox
O=C(NCc1ccco1)C1CC(=O)N(c2ccc(O)cc2)C1 (configuration not stated)	1.7	1.1	-17.8	-7.6	7.7
COc1ccc2cc3cc(C(=O)N4CCN(C5CCCCC5)CC4)oc3nc2c1	11.7	.	.	.	.
COc1cccc(C(=O)Nc2cccc(-c3ccc(N4CCOCC4)nn3)c2)c1	41.8	.	.	.	.
NC(c1csc(Nc2ccc(C(=O)NCCO)cc2)n1)C1CCCCC1 (configuration not stated)	-14.9	.	.	.	.
COc1ccc(CNC(=O)CSc2nnc3c(n2)[nH]c2ccc(OC)cc23)cc1	-7.0	.	.	.	.
Cc1cc(F)ccc1S(=O)(=O)N1CCCOC1CNC(=O)C(=O)NC1CCCC1 (configuration not stated)	-1.8	.	.	.	.
CCN=c1scc(C)n1/N=C/c1cc(Br)c(O)c(Br)c1	6.4	0.9	19.4	6.8	.
O=C(NCc1ccccn1)c1cc(-c2ccc(-c3ccccc3)cc2)nc2ccccc12	82.2*	0.1	61.5*	88.0*	60.9*
O=C(NC1CC1)c1cccc(Nc2ccc(-c3ccc4c(c3)OCCO4)nn2)c1	72.3*	0.2	68.6*	83.2*	66.0*
O=C(/C=C/c1ccccc1)Nc1cccc(C(=O)O)c1	81.1*	0.1	63.9*	91.5*	60.7*
COc1ccc(N/C=C2\CCOC2=O)cc1	-0.6	1.1	-8.7	-5.9	.
N/C(=N\OC(=O)COc1ccc(Br)cc1Cl)c1ccncc1	11.2	0.9	23.7	14.5	.
O=C(NNC(=S)Nc1cccc2ccccc12)c1cccc(Br)c1	-6.0	1	24.9	3.3	.
Cc1cc(C)n(-c2nc(Nc3ccccc3)nc(-n3nc(C)cc3C)n2)n1	-11.8	1	-12.1	-1.4	.

Screening results as filed in PubChem.
